The source made the active and inactive calls. The rule behind the calls is not given here.
Legend:
[1] = molecular target: Bacterial 70S ribosome; experiment: Competitive inhibition of peptidyl transferase activity of Escherichia coli ribosome using Ac[14C]-L-Phe-tRNA/puromycin as donor/acceptor substrate assessed as acetyl[14C]phenylalanylpuromycin formation by double reciprocal plot analysis
Method in brief: (§1)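 E. coli washed ribosomes (2.78 A260 units) charged with 20.8 pmol Ac[14C]Phe-tRNA in 100 mM Tris-Cl pH 7.5, 100 mM NH4Cl, 15 mM Mg(OAc)2, 0.65 mM DTT, 1.2 mM GTP, FWR, poly(U), 8 min at 28 °C. Mixture then added to puromycin with or without inhibitor, 28 °C. Product measured radiometrically. Ki from double reciprocal plots; highest concentration tested 2 × 10^-4 M.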

[2] = molecular target: T1, Bacterial 70S ribosome (Bacteria) (UniProt P0A7V0+P60723+P0AG67+P0A7R5+P0A7R9+P0A7S3+P0A7S9+P0AG59+P0ADZ4+P0A7T3+P0AG63+P0A7T7+P0A7U3+P0A7U7+P68679+P0A7V3+P0A7V8+P0A7W1+P02358+P02359+P0A7W7+P0A7X3+P0A7J3+P0A7J7+P0AA10+P0ADY3+P02413+P0ADY7+P0AG44+P0C018+P0A7K6+P0A7L0+P0A7L3+P0AG48+P61175+P0ADZ0+P60624+P68919+P0A7L8+P0A7M2+P0A7M6+P60422+P0AG51+P0A7N1+P0A7M9+P0A7N4+P0A7N9+P0A7P5+P0A7Q1+Q2EEQ2+P0A7Q6+P60438+P62399+P0AG55+P0A7K2); experiment: Competitive inhibition of peptidyl transferase activity of Escherichia coli ribosome using Ac[14C]-L-Phe-tRNA/puromycin as donor/acceptor substrate assessed as acetyl[14C]phenylalanylpuromycin formation at 2 x 10^-4 M by double reciprocal plot analysis; method in brief: as §1
[3] = molecular target: T1, Bacterial 70S ribosome (Bacteria); experiment: Competitive inhibition of peptidyl transferase activity of Escherichia coli ribosome using Ac[14C]-L-Phe-tRNA/puromycin as donor/acceptor substrate assessed as acetyl[14C]phenylalanylpuromycin formation incubated with donor substrate/enzyme prior to puromycin addition
Method in brief: (§2)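 Ribosomes charged with Ac[14C]-L-Phe-tRNA as in the binding step (poly(U), GTP, FWR, Mg2+, 8 min, 28 °C). The charged mixture was preincubated with 10^-6 M inhibitor for 15 min at 28 °C before adding 10^-4 M puromycin. Ac[14C]Phe-puromycin formation was followed over time at 28 °C.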

[4] = molecular target: Bacterial 70S ribosome; experiment: Competitive inhibition of peptidyl transferase activity of Escherichia coli ribosome using Ac[14C]-L-Phe-tRNA/puromycin as donor/acceptor substrate assessed as acetyl[14C]phenylalanylpuromycin formation by Dixon plot analysis
[5] = molecular target: T1, Bacterial 70S ribosome (Bacteria); experiment: Competitive inhibition of peptidyl transferase activity of Escherichia coli ribosome using Ac[14C]-L-Phe-tRNA/puromycin as donor/acceptor substrate assessed as acetyl[14C]phenylalanylpuromycin formation at 10^-6 M preincubated for 15 mins prior to puromycin addition; method in brief: as §2

Row | Compound | Ki [1] [nM] | other results
1 | CCCSC[C@H](CO)NC(=O)/C=C/c1c(C)[nH]c(=O)[nH]c1=O | 1100 | 
2 | CCCSC[C@@H](CO)NC(=O)/C=C/c1c(C)[nH]c(=O)[nH]c1=O |  | inhibition [2]: inactive
3 | CSCSCC(CO)NC(=O)/C=C/c1c(C)nc(O)nc1O (racemic) | 1090 | inhibition [3]: Active
4 | CCCSCC(CO)NC(=O)/C=C/c1c(C)[nH]c(=O)[nH]c1=O (racemic) | 2000 | Ki [4]: 2000 nM
5 | Cc1[nH]c(=O)[nH]c(=O)c1/C=C/C(=O)NC(CO)CSCc1ccccc1 (racemic) | 1210 | 
6 | CCCCCC(CO)NC(=O)/C=C/c1c(C)[nH]c(=O)[nH]c1=O (racemic) | 2300 | 
7 | Cc1[nH]c(=O)[nH]c(=O)c1/C=C/C(=O)NC(C)CO (racemic) |  | inhibition [2]: inactive
8 | CSC[S@@+]([O-])CC(CO)NC(=O)/C=C/c1c(C)[nH]c(=O)[nH]c1=O (stereo partly specified) [SPARSOMYCIN] | 500 | inhibition [5]: Active

From ChEMBL document CHEMBL3244100, “Effect of sparsomycin analogues on the puromycin-peptidyl transferase reaction on ribosomes” (J Med Chem, 1978)
